Values after ≈ are worked out from the molar mass of the structure shown.
What was measured:
[1] = biological target: T1, DNA topoisomerase II (Homo sapiens, UniProt P11388+Q02880); assay: In vitro inhibitory activity at 100 uM against topoisomerase II measured as ATP-dependent unknotting of P4 DNA compared to enzyme and DNA control.; type: protein assay
[2] = test system: CAKI-1; assay: In vitro growth inhibition of CAKI-1, Kidney carcinoma; type: functional, cell-based; settings: Homo sapiens
Procedure, shortened: (§1)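 Human tumor lines screened in-house: KB, A549, MCF-7, CAKI-1 and SK-MEL-2. Read-out was SRB staining with absorbance at 562 nm.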

[3] = test system: MCF7; assay: (§2) In vitro growth inhibition of MCF-7, breast adenocarcinoma.; type: functional, cell-based; settings: Homo sapiens; procedure, shortened: as §1
[4] = test system: SK-MEL-2; assay: In vitro growth inhibition of SK-MEL-2, malignant melanoma.; type: functional, cell-based; settings: Homo sapiens; procedure, shortened: as §1
[5] = test system: CAKI-1; assay: (§3) In vitro percent inhibition of CAKI-1, Kidney carcinoma; type: functional, Homo sapiens; parameters: concentration or dose not given beside the values
[6] = biological target: Tubulin; type: protein-complex assay
[7] = test system: SK-MEL-2; assay: In vitro percent inhibition of SK-MEL-2 cells, malignant melanoma.; type: functional, Homo sapiens; parameters: concentration or dose not given beside the values
[8] = test system: A549; assay: In vitro percent inhibition of A549, lung carcinoma.; type: functional, Homo sapiens
[9] = test system: A549; assay: In vitro growth inhibition of A549, lung carcinoma.; type: functional, cell-based; settings: Homo sapiens; procedure, shortened: as §1
[10] = biological target: T2, DNA topoisomerase 1 (Homo sapiens) (UniProt P11387); assay: In vitro inhibitory activity at 100 uM against topoisomerase I measured as ATP-independent relaxation of supercoiled plasmid DNA compared to enzyme and DNA control.
T2 sequence (whole entry): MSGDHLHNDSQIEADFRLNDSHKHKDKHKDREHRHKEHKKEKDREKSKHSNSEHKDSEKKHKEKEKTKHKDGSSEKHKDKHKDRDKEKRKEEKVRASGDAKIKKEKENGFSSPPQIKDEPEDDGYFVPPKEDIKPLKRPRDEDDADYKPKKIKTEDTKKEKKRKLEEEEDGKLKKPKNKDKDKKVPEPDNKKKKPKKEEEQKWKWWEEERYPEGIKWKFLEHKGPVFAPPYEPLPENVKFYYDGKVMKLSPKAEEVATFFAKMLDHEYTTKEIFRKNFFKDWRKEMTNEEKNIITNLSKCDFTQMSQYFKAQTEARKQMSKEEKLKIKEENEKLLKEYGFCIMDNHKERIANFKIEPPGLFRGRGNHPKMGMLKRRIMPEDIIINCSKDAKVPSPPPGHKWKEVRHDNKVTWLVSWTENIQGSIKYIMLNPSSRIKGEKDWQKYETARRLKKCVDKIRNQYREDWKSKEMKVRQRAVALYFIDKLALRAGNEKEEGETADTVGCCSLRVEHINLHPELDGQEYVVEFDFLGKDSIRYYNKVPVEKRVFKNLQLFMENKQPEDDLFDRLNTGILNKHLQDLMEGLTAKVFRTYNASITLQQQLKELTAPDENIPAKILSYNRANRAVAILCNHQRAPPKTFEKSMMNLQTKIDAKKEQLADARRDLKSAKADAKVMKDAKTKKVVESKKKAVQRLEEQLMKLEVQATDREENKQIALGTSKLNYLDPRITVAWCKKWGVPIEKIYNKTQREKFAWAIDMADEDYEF

[11] = test system: KB; assay: In vitro growth inhibition of KB, epidermoid carcinoma of the nasopharynx.; type: functional, cell-based; settings: Homo sapiens; procedure, shortened: as §1
[12] = biological target: T1, DNA topoisomerase II; assay: In vitro activity against mammalian topoisomerase II measured as ATP-dependent unknotting of P4 DNA compared to enzyme and DNA control; type: protein assay
Procedure, shortened: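 Topo II inhibition read as ATP-dependent unknotting of P4 DNA, compared with enzyme-only and DNA-only control reactions.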

[13] = test system: MCF7; assay: as §2; type: functional, Homo sapiens; procedure, shortened: as §1
[14] = test system: MCF7; assay: In vitro percent inhibition of MCF-7, breast adenocarcinoma.; type: functional, Homo sapiens
[15] = test system: KB; assay: In vitro epidermoid carcinoma of the nasopharynx; type: functional, Homo sapiens; procedure, shortened: as §1
[16] = test system: A549 (Homo sapiens); assay: In vitro percent inhibition of A549, lung carcinoma
[17] = test system: CAKI-1; assay: as §3; type: functional, Homo sapiens
[18] = test system: SK-MEL-2; assay: In vitro percent inhibition of SK-MEL-2, malignant melanoma.; type: functional, Homo sapiens
[19] = test system: KB; assay: In vitro percent inhibition of KB, epidermoid carcinoma of the nasopharynx.; type: functional, Homo sapiens

SMILES	inhibition [1]	EC50 [2]	EC50 [3]	EC50 [4]	Inhibition [5]	IC50 [6]	Inhibition [7]	Inhibition [8]	EC50 [9]	inhibition [10]	EC50 [11]	other results
CSc1ccc2c(cc1=O)[C@@H](NC(=O)c1cc(O)c(O)c(O)c1)CCc1cc(O)c(O)c(O)c1-2	100%	> 9.6 µg/mL	8.6 µg/mL (≈ 17.8 µM)	> 9.6 µg/mL	29%	> 40 µM	30%	30%	> 9.6 µg/mL	100%	9.6 µg/mL (≈ 19.9 µM)	
COc1c(O)c(O)cc2c1-c1ccc(SC)c(=O)cc1[C@@H](NC(C)=O)CC2												IC50 [12]: 38 µM
CSc1ccc2c(cc1=O)[C@@H](NC(=O)c1ccccc1[N+](=O)[O-])CCc1cc(O)c(O)c(O)c1-2	100%					> 40 µM				0%		
CCC(=O)Oc1cc2c(c(OC(=O)CC)c1OC(=O)CC)-c1ccc(SC)c(=O)cc1[C@@H](NC(=O)c1ccc([N+](=O)[O-])cc1)CC2	0%	> 25.9 µg/mL	> 12.9 µg/mL	12.9 µg/mL (≈ 19.9 µM)	16%	> 40 µM		29%	> 25.9 µg/mL	0%	12.3 µg/mL (≈ 19 µM)	Inhibition [13]: 40%
CSc1ccc2c(cc1=O)[C@@H](NC(=O)c1ccc([N+](=O)[O-])cc1)CCc1cc(O)c(O)c(O)c1-2	100%	> 9.6 µg/mL	> 9.6 µg/mL	> 9.6 µg/mL	20%	> 40 µM	0%	36%	> 9.6 µg/mL	< 100%	7.7 µg/mL (≈ 16 µM)	Inhibition [14]: 38%
CSc1ccc2c(cc1=O)[C@@H](NC(=O)c1ccc(N)cc1)CCc1cc(O)c(O)c(O)c1-2 [listing 1 of 2 here]		> 18 µg/mL	14.8 µg/mL (≈ 32.9 µM)	> 18 µg/mL	13%		0%		> 18 µg/mL		> 18 µg/mL	Inhibition [15]: 35%; Inhibition [16]: 39%
Br.CSc1ccc2c(cc1=O)[C@@H](NC(=O)c1ccc(N)cc1)CCc1cc(O)c(O)c(O)c1-2		> 19.5 µg/mL	10.7 µg/mL	> 19.5 µg/mL	37%	> 40 µM	42%		9.7 µg/mL		4.8 µg/mL	
CSc1ccc2c(cc1=O)[C@@H](NC(=O)c1ccc(F)cc1)CCc1cc(O)c(O)c(O)c1-2	100%					> 40 µM				0%		
COc1cc2c(c(O)c1O)-c1ccc(SC)c(=O)cc1[C@@H](NC(C)=O)CC2												IC50 [12]: > 150 µM
CSc1ccc2c(cc1=O)[C@@H](NC(=O)c1ccc(N)cc1)CCc1cc(O)c(O)c(O)c1-2 [listing 2 of 2 here]	100%									0%		
Br.CSc1ccc2c(cc1=O)[C@@H](N)CCc1cc(O)c(O)c(O)c1-2	100%	> 13.2 µg/mL	> 13.2 µg/mL	> 13.2 µg/mL				0%	> 13.2 µg/mL	0%	> 13.2 µg/mL	Inhibition [17]: 2%; Inhibition [14]: 23%; Inhibition [18]: 0%; Inhibition [19]: 0%
CSc1ccc2c(cc1=O)[C@@H](NC(=O)C13CC4CC(CC(C4)C1)C3)CCc1cc(O)c(O)c(O)c1-2	0%					> 40 µM				0%		
